Published values from different studies.
Compare with care: the assays were run in different laboratories.
Target: Cytochrome P450 1A2 (CYP1A2, Homo sapiens, UniProt P05177)
Read-out: enzyme activity
Action: inhibitor

`C#Cc1ccc2c(=O)cc(-c3ccccc3)oc2c1` gave a Ki of 0.52 µM (6 min; pH 7.6).
With `COc1ccc2[nH]c([S+]([O-])Cc3ncc(C)c(OC)c3C)nc2c1` (stereo not drawn) the IC50 was 112 µM (fluorescence).
With `CC1=CC(=O)C(C(C)C)=CC1=O` the IC50 was 557 µM (fluorescence; pH 7.4).
For `COc1ccn2c(Nc3ccccc3F)c(-c3ccncn3)nc2c1`, the IC50 was 1.8 µM.
`Cc1cc2c(F)c(Oc3ncnn4cc(OC[C@@H](C)O)c(C)c34)ccc2[nH]1` gave an IC50 of 44.5 µM (fluorescence; 15 min).
`C#Cc1ccc2cc(-c3ccccc3)c(=O)oc2c1` has a Ki of 2.97 µM (6 min; pH 7.6).
With `CCC(C)(C)C(=O)O[C@H]1C[C@@H](C)C=C2C=C[C@H](C)[C@H](CC[C@@H](O)C[C@@H](O)CC(=O)O)[C@H]21` the IC50 was > 100 µM (fluorescence).
`COc1ccc2cc3[n+](cc2c1OC)CCc1cc2c(cc1-3)OCO2` gave an IC50 of > 10 µM.
The IC50 of `C=CC(=O)Nc1cc(Nc2nccc(Nc3cc(Cl)c(F)cc3C(C)(C)O)n2)c(OC)cc1N1CC[C@@H](N(C)C)C1` is reported as > 30 µM (human; liver microsomes).
`NS(=O)(=O)NCCNc1nonc1C(=NO)Nc1ccc(F)c(Br)c1` has an IC50 of > 10 µM (fluorescence).
`CCCCCNC(=N)N/N=C/c1c[nH]c2ccc(OC)cc12` gave an IC50 of 347 µM (fluorescence).
The Ki of `Cc1cc(C)c2c(c1)[C@@H](N(Cc1cc(C(F)(F)F)cc(C(F)(F)F)c1)c1nnn(C)n1)CCCN2C[C@H]1CC[C@H](C(=O)O)CC1` is reported as 7.1 µM (human; liver microsomes; pH 7.4).
